The record followed here is ChEMBL document CHEMBL1149551, “Novel selective PPARdelta agonists: optimization of activity by modification of alkynylallylic moiety” (Bioorg Med Chem Lett, 2007).

Where only a bound is given, the exact number is not on record here.

In assay [1] the target is T1, Peroxisome proliferator-activated receptor delta (Homo sapiens, UniProt Q03181).
T1 sequence (Q03181 whole entry): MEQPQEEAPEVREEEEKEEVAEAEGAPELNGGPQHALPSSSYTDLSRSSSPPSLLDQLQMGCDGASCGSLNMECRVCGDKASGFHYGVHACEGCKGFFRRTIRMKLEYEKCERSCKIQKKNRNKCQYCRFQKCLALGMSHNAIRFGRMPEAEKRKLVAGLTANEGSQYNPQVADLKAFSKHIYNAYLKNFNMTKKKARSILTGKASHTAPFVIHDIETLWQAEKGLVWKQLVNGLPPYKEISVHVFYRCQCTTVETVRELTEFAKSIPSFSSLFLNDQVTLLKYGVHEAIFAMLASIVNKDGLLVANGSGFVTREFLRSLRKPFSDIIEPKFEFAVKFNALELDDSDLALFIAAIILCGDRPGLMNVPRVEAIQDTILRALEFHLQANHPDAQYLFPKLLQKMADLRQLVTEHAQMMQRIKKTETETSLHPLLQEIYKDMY

For assay [2], the target named is T2, Peroxisome proliferator-activated receptor alpha (Homo sapiens, UniProt Q07869).
T2 sequence (Q07869 whole entry): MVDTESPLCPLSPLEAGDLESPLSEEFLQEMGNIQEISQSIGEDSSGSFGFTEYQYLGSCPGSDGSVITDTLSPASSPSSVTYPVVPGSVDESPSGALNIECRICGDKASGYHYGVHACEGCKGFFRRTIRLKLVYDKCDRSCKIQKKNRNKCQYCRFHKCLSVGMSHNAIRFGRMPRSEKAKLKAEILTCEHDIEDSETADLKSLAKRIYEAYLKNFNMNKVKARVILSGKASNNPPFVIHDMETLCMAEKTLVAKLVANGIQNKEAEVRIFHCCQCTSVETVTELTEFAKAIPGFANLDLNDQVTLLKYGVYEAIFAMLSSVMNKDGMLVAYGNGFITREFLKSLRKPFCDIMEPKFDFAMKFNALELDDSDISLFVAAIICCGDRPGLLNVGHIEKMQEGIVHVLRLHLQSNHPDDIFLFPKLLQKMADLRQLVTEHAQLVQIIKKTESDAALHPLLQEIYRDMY
Kind of assay: Agonist activity at human PPARalpha by transactivation assay. The format is functional.

Assay [3] has as its target T3, Peroxisome proliferator-activated receptor gamma (Homo sapiens, UniProt P37231).
T3 sequence (P37231 whole entry): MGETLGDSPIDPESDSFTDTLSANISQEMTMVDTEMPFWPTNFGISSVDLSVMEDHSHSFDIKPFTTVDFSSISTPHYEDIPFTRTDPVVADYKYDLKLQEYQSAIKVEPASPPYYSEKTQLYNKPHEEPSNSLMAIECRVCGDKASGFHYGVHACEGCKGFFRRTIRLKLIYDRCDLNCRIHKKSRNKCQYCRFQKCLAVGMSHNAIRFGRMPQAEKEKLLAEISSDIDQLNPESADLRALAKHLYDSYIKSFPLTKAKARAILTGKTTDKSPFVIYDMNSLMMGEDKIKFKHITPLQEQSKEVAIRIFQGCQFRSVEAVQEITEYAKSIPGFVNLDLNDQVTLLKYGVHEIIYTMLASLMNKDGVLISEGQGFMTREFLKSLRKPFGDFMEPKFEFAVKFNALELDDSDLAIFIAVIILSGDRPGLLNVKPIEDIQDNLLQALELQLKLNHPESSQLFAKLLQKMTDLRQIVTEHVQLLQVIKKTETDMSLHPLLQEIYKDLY
Type of assay: functional.

The target of assay [4] is T4, Peroxisome proliferator-activated receptor alpha (Homo sapiens) (UniProt Q07869).
T4 sequence (whole entry): T2 sequence (Q07869 whole entry)
Kind of assay: Agonist activity at human PPARalpha by transactivation assay relative to NNC 61-4655. Type of assay: functional. Summed up:
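Transactivation run in at least three separate experiments, each at five or more concentrations from 0.001 to 30 µM. EC50 is the concentration giving half of the compound's own maximal activity, reported as the mean. Efficacy is given relative to the maximal activity of the reference PPARα agonist.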

As for `CCO[C@@H](Cc1ccc(OC/C=C/C#Cc2ccccc2)cc1)C(=O)O`, the EC50 (usually the concentration that produces a half-maximal response) was 6.4 µM in assay [1], 0.01 µM in assay [2] and 2.6 µM in assay [3].
As to `Cc1cc(OC/C=C(\C#Cc2ccccc2)c2ccc(Br)cc2)ccc1OCC(=O)O`, in assay [4], the %max is < 10%.
`CCO[C@@H](Cc1ccc(OC/C=C(\C#Cc2ccccc2)c2ccccc2)cc1)C(=O)O`: the EC50 in assay [2] and in assay [3] was > 10 µM in each case.
`Cc1cc2cc(C(C#Cc3ccc(F)cc3)/C=C\COc3ccc(OCC(=O)O)c(C)c3)ccc2o1` (stereo unspecified): the EC50 in assay [2] and in assay [3] was > 10 µM throughout. In assay [4], the %max was > 41%.
As to `Cc1cc(OC/C=C\C(C#Cc2ccccn2)c2ccc(Br)cc2)ccc1OCC(=O)O` (stereo unspecified), the figures for the concentration for a half-maximal effect (EC50) in assay [1] and in assay [2] were 0.24 µM and > 10 µM, respectively. Besides, the %max in assay [4] was > 22%.
On to `CN(CCOc1ccc(CC2SC(=O)NC2=O)cc1)c1ccccn1` (stereo unspecified), for which the %max in assay [4] is > 24%.
As to `COc1ccc(C#CC(/C=C\CSc2ccc(OCC(=O)O)c(C)c2)c2ccc(-c3ccccc3)cc2)cc1` (stereo unspecified), the EC50 in assay [1] is 0.011 µM; in assay [2], > 10 µM; in assay [3] it was > 10 µM. Further, the %max in assay [4] is > 58%.
`Cc1cc(SC/C=C/C#Cc2ccccc2)ccc1OCC(=O)O`: the values for the EC50 in assay [1] and in assay [2] were 12.1 µM and 14 µM, respectively.
With `Cc1cc(OC/C=C\C(C#Cc2ccccc2)c2cnc3ccccc3c2)ccc1OCC(=O)O` (stereo unspecified), the results for the EC50 in assay [2] and in assay [3] were 4.1 µM and 6.6 µM, respectively. In assay [4], this molecule had a %max of 33%.
Take `Cc1cc(OC/C=C(\C#Cc2ccccc2)c2ccccc2)ccc1OCC(=O)O`: the %max in assay [4] was < 10%.
`Cc1cc(SCc2sc(-c3ccc(C(F)(F)F)cc3)nc2C)ccc1OCC(=O)O` displayed a %max in assay [4] of 68%.
Consider `Cc1cc(SC/C=C\C(C#Cc2ccccc2)c2ccc(Br)cc2)ccc1OCC(=O)O` (stereo unspecified), for which the EC50 is 0.16 µM in assay [1], > 10 µM in assay [2] and > 10 µM in assay [3]. Also, the %max in assay [4] was > 24%.
Turning to `Cc1cc2cc(C(C#Cc3ccc(C)s3)/C=C\COc3ccc(OCC(=O)O)c(C)c3)ccc2o1` (stereo unspecified), the EC50 is 0.15 µM in assay [1], 5.8 µM in assay [2] and > 10 µM in assay [3]. For the same molecule, in assay [4], the %max was < 10%.
Turning to `Cc1cc(OC/C=C\C(C#Cc2ccc(C(F)(F)F)cc2)c2ccc(Br)cc2)ccc1OCC(=O)O` (stereo unspecified), the EC50 in assay [1] is 0.13 µM; in assay [2], > 10 µM. Besides, the %max in assay [4] is > 19%.
For `Cc1ccc(C#CC(/C=C\COc2ccc(OCC(=O)O)c(C)c2)c2ccc(Br)cc2)s1` (stereo unspecified), in that order: 0.22 µM, > 10 µM and > 15%.
As to `Cc1ccc(-c2ccc(/C(C#Cc3ccccc3)=C/COc3ccc(OCC(=O)O)c(C)c3)cc2)s1`, the EC50 in assay [2] and in assay [3] was > 10 µM in each case. Also, in assay [4], the %max is > 60%.
